Most compounds without a hit are left out; they make up all but 3% or so of the library.
RAM network inh – yeast RAM network inhibition; S. cerevisiae dse1pr::URA3 reporter, 5-FOA growth OD615, 2 d; analog-sensitive cbk1-as2 kinase mutant strain; inhibition, % at 50 µM; 190,000 tested, 1.8% active; AID 868;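 active means inhibition above a set limit, 3 SD over mean compound inhibition, cut at about 8.4% in these data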;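 further: 0% = DMSO-only wells with no growth and 100% = 10 µM 1-NA-PP1 full growth; inhibition rescues growth on 5-FOA so higher OD means more RAM inhibition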
BB579 growth dn – reduces growth of yeast BB579 in restrictive medium; AID 804; inhibition, % at 10 µM; 140,000 tested, 0.51% active; S. cerevisiae BB579 growth, OD615, 48 h;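 active means inhibition above a set limit, 3 SD over the mean compound inhibition, cut at about 44% in these data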
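System: Saccharomyces cerevisiae DeaD strain BB579, replicative lifespan model yeast | Buffer or medium: Restrictive glucose-based CSMM-D medium | Times: 4 h preincubation and 48 h exposure at 30 °C | Detection: OD615 turbidity measurement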
Ins promoter up – MIN6 insulin promoter up-regulation; MIN6 insulin promoter-GFP reporter, high-content imaging; stronger effect = higher value; z-score at 5 µM; 190,000 tested, 0.3% active; AID 1625;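 active means z-score above 3 at 5 µM with at least 500 cells counted in the well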
Insulin prom inh – TRM-6 insulin promoter activity inhibition. TRM-6 cells, insulin promoter-eGFP reporter, imaging; reporter expression induced with tamoxifen. AID 1273. 130,000 tested, 0.9% active. inhibition, % at 2 µM;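 active means inhibition above the mean plus 3 SD, with well images judged a real hit on visual review, cut at about 60% in these data, passing the limit was not always enough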
Yeast lifespan up – extends the lifespan of yeast; S. cerevisiae growth with nicotinamide, OD615; deaD strain in restrictive glucose medium; inhibition of the nicotinamide effect, % at 10 µM; 130,000 tested, 0.68% active;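 active means inhibition above a set limit, placed 3 SD over the median of all compounds, cut at about 26% in these data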;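 further: 0% = nicotinamide-treated wells and 100% = cells grown without nicotinamide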
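Assay system: engineered S. cerevisiae DeaD replicative-lifespan strain, galactose-grown log-phase cells; medium: restrictive CSMM-D dextrose medium; also added: nicotinamide, 1.5 mM, co-present with compound; schedule: 48 h compound exposure at 30 °C, humidified; detection: absorbance at 615 nm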
An asterisk follows results filed as active; ? = inconclusive; . = no result given.

SMILES | RAM network inh | BB579 growth dn | Ins promoter up | Insulin prom inh | Yeast lifespan up
OCCN(C=NC1=NN(c2cccc(C(F)(F)F)c2)CC1)CCO | 1 | -65 | . | 3 | -12
CC(C)CC1NC(=O)N(Cc2nc3ccccc3s2)C1=O (stereo not given) | . | . | 0 | . | .
CCOC(=O)CS(=O)(=O)c1nc(-c2ccc(F)cc2)cc(C(F)(F)F)n1 | -1 | -44 | -0.07 | . | 67*
CCc1ccc2c(c1)C1(NN=C(c3ccc(C)cc3)S1)C(=O)N2 (stereo not given) | 3 | 96* | ? | 39 | .
O=C(/C(=C/O)N=Nc1ccccc1)c1ccc(Cl)cc1 | 7 | . | 0.52 | 6 | .
CC(C)c1ccc2c(c1)C1(NN=C(c3ccccc3)S1)C(=O)N2 (stereo not given) | 2 | 78* | . | 31 | .
Cc1cccc(N(CC(=O)NCc2ccco2)C(=O)CCC(=O)Nc2nccs2)c1 | 2 | . | 0.15 | . | .
O=C1Nc2ccc(Br)cc2C12NNc1ccccc1O2 (stereo not given) | 8 | . | 14* | . | .
Cc1nc(C)c(C(=O)O)s1 | . | . | 0.42 | . | .
O=C(O)CCCCCN1C(=O)/C(=C\c2ccncc2)SC1=S | 2 | -15 | 0.01 | -71 | 52*
Cc1ccc(CSc2ncnc3ccccc23)cc1 | 0 | . | -0.62 | -11 | .
O=C(CNS(=O)(=O)c1cccc(Cl)c1)OCc1csc(-c2ccccc2)n1 | 6 | -33 | 0.5 | 19 | -7
Cc1ccc2nc(C3CCCN3Cc3nc(CCC(C)C)no3)[nH]c2c1 (stereo not given) | 0 | . | -0.75 | . | .
COC(=O)c1cnc2ccccc2n1 | 0 | 13 | . | -26 | .
Cc1cc2ncn(/N=C/c3ccc(-c4ccccc4)o3)c2cc1C | 9.5* | -45 | 0.89 | 29 | -22
Oc1ccc(Br)cc1C=Nc1ccc2c3c(cccc13)CC2 | 10* | -84 | 0.16 | -104 | 16
CC(C)Sc1oc(-c2ccco2)nc1S(=O)(=O)c1ccc(F)cc1 | 1 | -18 | -1.1 | 3 | 0
CCC(C)(NC(=O)CNC(C)=O)C(=O)NC1CCCCC1 (stereo not given) | 0 | 5 | -1.8 | 69* | -11
CC(=O)C1=C(C)NC(=S)NC1c1cc([N+](=O)[O-])ccc1O (stereo not given) | . | . | 0.39 | . | .
Cn1c(-c2ccc(Br)cc2)cnc1NCc1cccnc1 | 2 | -29 | -0.97 | 51 | 42*
O=C(O)/C(=C\c1ccc(Cl)cc1)c1ccc(F)cc1 | 3 | . | 0.32 | 27 | .
Cc1ccccc1NCC(=O)N/N=C/c1c[nH]c2ccccc12 | -1 | . | 4* | . | .
Cc1ccc(C(=O)C(OC(=O)CN2C(=O)c3ccccc3C2=O)c2ccccc2)cc1C (stereo not given) | 4 | -17 | -0.35 | 25 | 0
CCOC(=O)c1sc(NC(=O)CN(CC)CC)c(C(=O)OCC)c1C | 1 | -3 | -2 | 42 | 28*
C=CCSc1nc(Oc2ccccc2)c2sccc2n1 | 0 | -39 | -0.37 | -13 | -21
SMILES | RAM network inh | BB579 growth dn | Ins promoter up | Insulin prom inh | Yeast lifespan up
CC(C)Nc1nnc(SC(C)C(=O)NCc2ccc3c(c2)OCO3)s1 (stereo not given) | 1 | . | -0.66 | . | .
CSc1cccc(NC(=O)Cc2ccccc2[N+](=O)[O-])c1 | 3 | . | 0.3 | . | .
Cc1cc(Nc2c(C#N)c(N)nn2C)ccc1F | 3 | . | 0.37 | . | .
CCOC(=O)C(C(=O)OCC)C(C)(C)/C(C)=N\Nc1ccc([N+](=O)[O-])cc1[N+](=O)[O-] | 9.0* | -18 | -0.15 | 13 | 1
COC(=O)c1ccc(-n2nnnc2SCc2ccccc2OC)cc1 | 9.6* | -15 | -0.74 | -71 | -6
Cc1ccc(-c2csc3nc(SCC(N)=O)n(Cc4ccccc4)c(=O)c23)cc1 | 2 | 0 | -1.2 | 36 | -3
CCOC(=O)c1c(NC(=O)c2cccs2)sc(C)c1CC | 11* | 3 | -1.2 | . | -29
Cc1cc(=O)[nH]c(-n2ncc(C#N)c2N)n1 | 0 | . | -1.7 | . | .
CCc1c(C)sc(NC(=O)c2cccs2)c1C(=O)OC(C)C | 5 | -7 | -0.58 | 27 | -2
Cc1cccc(N2C(=O)CC(c3ccc(F)cc3)C3=C2COC3=O)c1 (stereo not given) | 0 | . | 0.57 | -27 | .
O=c1c2[nH]c3ccc(Br)cc3c2ncn1CCCn1ccnc1 | 1 | -30 | 0.05 | 79* | -19
Nc1ccc(C(=O)OCC(=O)Nc2ccc3c(c2)OCO3)cc1[N+](=O)[O-] | 5 | 98* | -0.06 | 48 | -1
CC(=Nc1ccc(C)cc1C)c1sc2ccccc2c1O | 1 | . | 4* | . | .
O=C(Nc1ccccc1)c1ccc(S(=O)(=O)N(CCO)CCO)cc1 | 0 | -23 | 0 | 77* | -7
COCCOC(=O)c1c(C)oc2ccc(OC(=O)c3ccc4c(c3)OCO4)cc12 | 10* | -37 | -0.06 | . | -12
CCOC(=O)C1=c2/c(=C/c3ccncc3)c(N)c(C(=O)OC)n2C(=O)C(c2ccncc2)S1 (stereo not given) | 0 | . | -0.62 | 20 | .
CCOC(=O)N=Nc1c(O)n(CC)c2ccccc12 | 1 | -37 | . | 33 | -6
CCOC(=O)c1cc2occc2n1Cc1c(F)cccc1Cl | 4 | -35 | -0.42 | -43 | -11
O=C1OC(c2ccccc2)=NC12CC2c1ccc(Cl)cc1 (stereo not given) | 1 | 1 | 0.05 | -19 | 30*
COC(=O)N/N=C/c1cccc(OCCSc2ccc(Cl)cc2)c1 | 3 | -16 | -0.05 | 8 | 7
Cc1ccccc1C(=O)N1CCc2ccccc2C1 | -1 | -33 | 4* | -26 | 1
COc1ccc(NC(=O)CSc2nc3ccsc3c(=O)n2CCCCCC(=O)O)cc1 | 11* | . | -1 | . | .
COc1ccc(/C=C(\C#N)C(=O)OCC(=O)NC(=O)NCCC(C)C)cc1 | 1 | . | . | -20 | .
Cc1cc(C)c(S(=O)(=O)c2ccccc2)c(OC(=O)c2ccc(Cl)cc2Cl)n1 | 0 | -52 | . | -22 | 52*
COc1cc(OC)cc(-c2nc3ccccc3c(=O)n2OC(=O)c2ccc(C)c(C)c2)c1 | 4 | -37 | -0.07 | 14 | 64*
SMILES | RAM network inh | BB579 growth dn | Ins promoter up | Insulin prom inh | Yeast lifespan up
COc1ccccc1NS(=O)(=O)c1ccc2c(c1)n(C)c(=O)n2C | 2 | -34 | -0.12 | . | -5
COc1ccc(-c2cc(C)nc(SCC(=O)c3cccc([N+](=O)[O-])c3)n2)cc1 | 4 | -31 | -0.99 | -19 | -11
Cc1cc(C)nc(NC(=NCCc2c[nH]c3ccccc23)NC(=O)C(C)(C)C)n1 | . | . | 0.29 | . | .
CN1C=CC=C/C1=C1\SC(=S)N(N)C1=O | 0 | . | -0.22 | 20 | .
Cn1c(C(=O)N2CCC(C(=O)N3CCN(Cc4ccc5c(c4)OCO5)CC3)CC2)cc2sccc21 | 2 | 14 | 4.7* | 50 | 7
COc1ccc(-c2cc(N)n(S(=O)(=O)c3c(F)c(F)c(F)c(F)c3F)n2)cc1OC | 2 | -107 | -0.37 | 50 | 77*
Nc1nc(SCC(=O)N2CCc3ccccc3C2)[nH]c(=O)c1-c1ccccc1 | 0 | -19 | -0.38 | 75* | -13
S=C(NCCc1ccccc1)N1CCN(C23CC4CC(CC(C4)C2)C3)CC1 | -1 | . | -0.47 | . | .
CN(C)C(=O)c1nnsc1Sc1ccc(Cl)cc1 | 1 | . | 0.29 | 20 | .
COc1ccc(NC(=O)CCC(=O)N(Cc2ccc(OC)c(OC)c2)c2nccs2)cc1 | 10* | -7 | 0.39 | 67 | 1
CC(C)(C)c1ccc(OCC(=O)NNC(=S)NC(=O)c2ccccc2[N+](=O)[O-])c(Br)c1 | 2 | -38 | -0.19 | . | 31*
